These results are taken from paper PMC2628580 (Chemistry & biology, 2008).

Entries after “also recorded” stand apart in the source; their conditions may differ.

Test [1] has as its target T1, rat OR-I7 (Rattus norvegicus, UniProt P23270).
T1 sequence (P23270 1-327): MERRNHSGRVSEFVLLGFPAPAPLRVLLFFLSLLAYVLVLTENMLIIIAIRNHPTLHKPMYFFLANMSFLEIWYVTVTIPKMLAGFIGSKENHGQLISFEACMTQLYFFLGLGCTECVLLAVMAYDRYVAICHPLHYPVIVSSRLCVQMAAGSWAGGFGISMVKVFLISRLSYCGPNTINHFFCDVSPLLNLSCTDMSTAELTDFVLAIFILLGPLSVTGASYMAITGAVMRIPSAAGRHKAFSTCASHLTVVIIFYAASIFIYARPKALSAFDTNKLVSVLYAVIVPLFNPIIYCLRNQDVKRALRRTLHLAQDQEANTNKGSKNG
It is filed as cell-based. The settings on record: for activation of OR-I7 (in words): dose-response by calcium imaging; for OR-I7 response at 30 μM (in words): calcium imaging trace of a GFP+ OSN; for maximal efficacy relative to 10 μM 1: mean ± SEM; for potency compared with n-alkanals (in words): activation dose-response curves. In a few lines: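 Dissociated olfactory neurons from male Sprague-Dawley rats (6-7 wk) infected with adenovirus encoding OR-I7 plus separate GFP. GFP+ cells were fura-2AM loaded for 45 min at room temperature and imaged at 380/510 nm every 4 s. The compound came from 0.5M DMSO stock with DMSO-matched dilutions, given as 4 s pulses 3.25 min apart. Each movie was flanked by 10 μM normalizing stimuli and ΔF/F normalized to the trend line. Hill fit used ≥3 cells per point; EC50 ± SD.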

Test [2] addresses T1, rat OR-I7. As to the kind of experiment: Antagonism of octanal. It is filed as cell-based. As to conditions: against saturating 10 μM C8. In a few lines: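 GFP+ OR-I7-expressing rat olfactory neurons were imaged with fura-2 at room temperature under continuous Ringer perfusion at pH 7.4. The test compound at various concentrations was co-applied with 10 μM octanal. The response was normalized to a trend line between flanking stimuli. An antagonist had to give under 90% of the octanal-alone response. Ratios are mean ± SEM. Inhibition curves were Hill-fitted, with at least three cells per point and IC50 ± SD.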

Test [3] concerns rat OSNs. As to the kind of experiment: Panel screening of 1190 viable rat OSNs by calcium imaging. It is filed as cell-based. The settings on record: 30 μM, 1190 tested rat OSNs. The gist of the method:
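Whole olfactory epithelium from uninfected rats was dissociated (collagenase, dispase), plated on concanavalin A coverslips and kept at 32 °C. Cells were loaded with fura-2AM and imaged at room temperature. Each test compound was given individually at 30 μM in random order, 5 min apart, with a DMSO vehicle application. 10 μM forskolin came last for normalization and viability. Responding cells were counted among 1190 tested.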

The test system of test [4] is OR-I7. The settings on record: vapor phase; ref Araneda et al., 2000; Zhao et al., 1998; cited from earlier work.

Consider `O=CC1CCCCCC1` [Compound 6], for which the “activation of OR-I7 (in words)” value in test [1] is “weakly or not at all; also recorded: inactive”. Also, in test [2], the “antagonism of C8 activation of OR-I7 (in words)” value is reported as “antagonize C8 activity”. Moreover, in test [3], the “percentage of OSNs activated” value came out at 3.6%.
For `O=CCCC1CCCC1` [Compound 4], in test [1], the “OR-I7 response at 30 μM (in words)” value is given as “unresponsive” and the “activation of OR-I7 (in words)” value is reported as “weakly or not at all; also recorded: marginally active”.
Turning to `CCCCCCC=O` [Compound C7, reference compound], the “increase in activity in the step from C6 to C7” value in test [1] (C7 vs C6, calcium imaging) worked out at 145 fold. Further, in test [1], the “maximal efficacy relative to 10 μM 1” value worked out at 0.86 ± 0.07. Further, the “activation of OR-I7 by EOG (in words)” value in test [4] is on record as “activation”.
`O=CCC1CCCCC1` [Compound 5]: the “activation of OR-I7 (in words)” value in test [1] is “weakly or not at all; also recorded: inactive; also recorded: no substantial activity”. For the same compound, in test [3], the “percentage of OSNs activated” value turned out to be 3.4%.
On to `CCCCC=O` [Compound C5, reference compound], for which, in test [1], the “activation of OR-I7 (in words)” value was “inactive”.
Take `O=CCCCCC1CC1` [Compound 2]: in test [1], the “potency compared with n-alkanals (in words)” value is on record as “more potent than C8”, the “activation of OR-I7 (in words)” value was “strongly activated” and the “maximal efficacy relative to 10 μM 1” value is reported as 0.99 ± 0.02. Further, the “fold more potent than C7” value in test [1] (compound 2 vs C7, identical extended length) came to 40 fold.
For `CCC1CCC(CC=O)CC1` (stereo not shown) [Compound 11], the “potency compared with n-alkanals (in words)” value in test [1] is “more active than C8”. The “maximal efficacy relative to 10 μM octanal” value in test [1] (cis/trans mixture) amounted to 1.07 ± 0.05.
Regarding `CCCC=O` [Compound C4, reference compound], in test [1], the “activation of OR-I7 (in words)” value is “inactive; also recorded: neither type of activity”. For the same compound, the “antagonism of C8 activation of OR-I7 (in words)” value in test [2] is on record as “failure of C4 (3.9Å) to antagonize C8 activation; also recorded: neither type of activity”.
On to `O=CCCCC1CCC1` [Compound 3], for which, in test [1], the “OR-I7 response at 30 μM (in words)” value is on record as “near saturating level”, the “potency compared with n-alkanals (in words)” value is “more potent than both”, the “activation of OR-I7 (in words)” value is “strongly activated” and the “maximal efficacy relative to 10 μM 1” value is given as 1.06 ± 0.1. In addition, the “difference in activity between compound 4 and compound 3” value in test [1] (ratio of EC50, compound 3 vs compound 4) was 163 fold.
Turning to `CCCCCCCC=O` [Compound C8, octanal, reference compound], the “maximal efficacy relative to 10 μM 1” value in test [1] came to 0.89 ± 0.02. In addition, the “percentage of OSNs activated” value in test [3] worked out at 5.9%.
In the case of `CCCCCC=O` [Compound C6, reference compound], the “activation of OR-I7 (in words)” value in test [1] was “marginally active”. Moreover, in test [4], the “activation of OR-I7 by EOG (in words)” value is recorded as “no activation”.
